According to ChEMBL document CHEMBL1799988, “Novel chalcone derivatives as potent Nrf2 activators in mice and human lung epithelial cells” (J Med Chem, 2011):
Activity calls are given as the source filed them. The calls are words filed in the database; no cut-off is given here.

Key:
[1] = Cytotoxicity against human BEAS2B cells assessed as cell viability after 24 hrs by MTT assay; type: cell-based, BEAS-2B; design: concentration or dose not given beside the values; settings: read-out: Activity
In short: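 Beas-2B cells treated with compound or DMSO vehicle (0.1%) for 24 h; MTT (5 mg/ml in serum-free medium) added for the last 4 h, formazan dissolved in DMSO after PBS wash, absorbance read at 570 nm. Viability also checked by trypan blue exclusion.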

[2] = biological target: T1, Nuclear factor erythroid 2-related factor 2 (Homo sapiens) (UniProt Q16236); test: Induction of Nrf2-mediated NQO1 gene expression in human BEAS2B cells at 10 uM after 16 hrs by RT-PCR analysis relative to untreated control; type: functional, cell-based
T1 sequence (whole entry): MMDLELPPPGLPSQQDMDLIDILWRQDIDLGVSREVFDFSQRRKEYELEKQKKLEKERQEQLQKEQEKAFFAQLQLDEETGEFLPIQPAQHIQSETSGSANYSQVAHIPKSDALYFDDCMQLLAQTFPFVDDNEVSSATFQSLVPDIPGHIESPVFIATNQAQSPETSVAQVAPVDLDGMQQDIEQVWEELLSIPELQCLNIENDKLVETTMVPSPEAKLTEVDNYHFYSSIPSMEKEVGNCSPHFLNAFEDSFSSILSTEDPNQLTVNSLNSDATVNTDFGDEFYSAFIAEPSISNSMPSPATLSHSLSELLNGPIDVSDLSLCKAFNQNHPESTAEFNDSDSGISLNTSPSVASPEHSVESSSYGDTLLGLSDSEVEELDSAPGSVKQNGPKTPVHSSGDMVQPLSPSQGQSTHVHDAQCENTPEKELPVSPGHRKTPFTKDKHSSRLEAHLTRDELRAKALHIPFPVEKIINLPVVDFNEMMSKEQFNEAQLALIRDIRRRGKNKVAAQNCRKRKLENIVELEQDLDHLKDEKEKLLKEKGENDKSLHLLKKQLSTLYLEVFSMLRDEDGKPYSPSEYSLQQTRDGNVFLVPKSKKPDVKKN
In short: (§1)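 Beas-2B cells (DMEM:F12, 10% FBS) plated 24 h, then exposed to 10 µM compound in DMSO (final ≤0.1%) for 16 h; sulforaphane as positive control. Total RNA extracted, reverse transcribed with random hexamers, GCLM and NQO1 mRNA quantified by TaqMan qRT-PCR, fold change vs DMSO. Representative of 3 independent experiments, quadruplicate wells.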

[3] = biological target: T1, Nuclear factor erythroid 2-related factor 2 (Homo sapiens); test: Induction of Nrf2-mediated GCLM gene expression in human BEAS2B cells at 10 uM after 16 hrs by RT-PCR analysis relative to untreated control; type: functional, cell-based; in short: as §1
[4] = system: Mus musculus; test: Induction of Nrf2-mediated GCLM gene expression in small intestine of C57BL/6 mouse at 50 mg/kg, po administered as single dose measured after 24 hrs by RT-PCR analysis related to control; type: functional
In short: (§2)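 Male C57BL/6 mice (7 weeks, AIN 76A diet; n=4) given a single 50 mg/kg oral gavage of compound, sulforaphane, or vehicle (10% DMSO + 10% Cremophor EL + 80% PBS). Small intestine harvested 24 h later; GCLM and NQO1 mRNA measured by TaqMan qRT-PCR with β-actin normalization.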

[5] = system: Mus musculus; test: Induction of Nrf2-mediated NQO1 gene expression in small intestine of C57BL/6 mouse at 50 mg/kg, po administered as single dose measured after 24 hrs by RT-PCR analysis related to control; type: functional; in short: as §2

COc1cccc(OC)c1C(=O)/C=C/c1ccccc1[N+](=O)[O-]
viability at 24 h [1]: 75.8%
fold change (FC) [2]: 3.7
fold change (FC) [3]: 4.1

COc1cc(C(=O)/C=C/c2ccc(C(F)(F)F)cc2)cc(OC)c1OC
fold change (FC) [2]: 3.7
fold change (FC) [3]: 4.1

O=C(/C=C/c1cccc(C(F)(F)F)c1)c1ccccc1
fold change (FC) [2]: 2.8
fold change (FC) [3]: 3.1

COc1cc(OC)cc(C(=O)/C=C/c2ccccc2C(F)(F)F)c1
viability at 24 h [1]: 87.1%
fold change (FC) [2]: 3.7
fold change (FC) [3]: 4

COc1cc(OC)c(C(=O)/C=C/c2ccccc2)c(OC)c1
fold change (FC) [2]: 1.8
fold change (FC) [3]: 3.1

COc1cccc(OC)c1C(=O)/C=C/c1ccc(C(F)(F)F)cc1
fold change (FC) [2]: 0.6
fold change (FC) [3]: 1.4

COc1ccc(OC)c(C(=O)/C=C/c2cccc(C(F)(F)F)c2)c1
fold change (FC) [2]: 0.8
fold change (FC) [3]: 1.8

COc1ccccc1C(=O)/C=C/c1ccccc1[N+](=O)[O-]
fold change (FC) [2]: 1.4
fold change (FC) [3]: 1.9

COc1ccc(OC)c(C(=O)/C=C/c2ccccc2)c1
fold change (FC) [2]: 2.6
fold change (FC) [3]: 3

COc1ccc(OC)c(C(=O)/C=C/c2ccc(C(F)(F)F)cc2)c1
viability at 24 h [1]: 91.6%
fold change (FC) [2]: 4
fold change (FC) [3]: 4.1

COc1cc(OC)c(C(=O)/C=C/c2ccccc2[N+](=O)[O-])c(OC)c1
fold change (FC) [2]: 2
fold change (FC) [3]: 2.6

O=C(/C=C/c1ccccc1C(F)(F)F)c1ccccc1
viability at 24 h [1]: 145%
Activity [4]: Active
fold change (FC) [2]: 5.3
Activity [5]: Active
fold change (FC) [3]: 5

COc1ccc(C(=O)/C=C/c2ccc(C(F)(F)F)cc2)cc1OC
fold change (FC) [2]: 2.7
fold change (FC) [3]: 3.5

COc1ccc(C(=O)/C=C/c2ccccc2[N+](=O)[O-])cc1OC
fold change (FC) [2]: 2.7
fold change (FC) [3]: 2.3

COc1cc(OC)c(C(=O)/C=C/c2ccc(C(F)(F)F)cc2)c(OC)c1
fold change (FC) [2]: 2.4
fold change (FC) [3]: 2.4

COc1ccc(C(=O)/C=C/c2ccccc2C(F)(F)F)cc1
viability at 24 h [1]: 96%
Activity [4]: Active
fold change (FC) [2]: 4.6
Activity [5]: Active
fold change (FC) [3]: 5.4

COc1cc(OC)cc(C(=O)/C=C/c2ccccc2[N+](=O)[O-])c1
viability at 24 h [1]: 90.9%
fold change (FC) [2]: 4.1
fold change (FC) [3]: 3.4

COc1ccc(C(=O)/C=C/c2ccc(C(F)(F)F)cc2)c(OC)c1OC
viability at 24 h [1]: 100%
fold change (FC) [2]: 3.9
fold change (FC) [3]: 4.1

COc1ccc(C(=O)/C=C/c2ccc(C(F)(F)F)cc2)cc1
viability at 24 h [1]: 104%
fold change (FC) [2]: 4.6
fold change (FC) [3]: 3.5

COc1cccc(C(=O)/C=C/c2ccc(C(F)(F)F)cc2)c1
fold change (FC) [2]: 3.1
fold change (FC) [3]: 2.9

COc1ccc(C(=O)/C=C/c2cccc(C(F)(F)F)c2)cc1
fold change (FC) [2]: 2.8
fold change (FC) [3]: 2.7

COc1cc(OC)c(C(=O)/C=C/c2cccc(C(F)(F)F)c2)c(OC)c1
fold change (FC) [2]: 0.7
fold change (FC) [3]: 1.4

COc1ccc(OC)c(C(=O)/C=C/c2ccccc2C(F)(F)F)c1
fold change (FC) [2]: 2.7
fold change (FC) [3]: 4.4

COc1ccc(C(=O)/C=C/c2cccc(C(F)(F)F)c2)cc1OC
fold change (FC) [2]: 2.9
fold change (FC) [3]: 4.1

COc1ccc(C(=O)/C=C/c2ccccc2)c(OC)c1OC
fold change (FC) [2]: 2.4
fold change (FC) [3]: 2.4

O=C(/C=C/c1ccccc1)c1ccccc1
fold change (FC) [2]: 1.8
fold change (FC) [3]: 0.7

COc1ccccc1C(=O)/C=C/c1cccc(C(F)(F)F)c1
fold change (FC) [2]: 2.9
fold change (FC) [3]: 3.9

COc1ccc(C(=O)/C=C/c2ccccc2C(F)(F)F)cc1OC
fold change (FC) [2]: 2.7
fold change (FC) [3]: 4.3

COc1ccc(C(=O)/C=C/c2ccc(C(F)(F)F)cc2)c(OC)c1
viability at 24 h [1]: 92.6%
fold change (FC) [2]: 4.8
fold change (FC) [3]: 5

COc1cc(OC)cc(C(=O)/C=C/c2cccc(C(F)(F)F)c2)c1
viability at 24 h [1]: 108%
fold change (FC) [2]: 3.9
fold change (FC) [3]: 3.8

COc1ccccc1C(=O)/C=C/c1ccccc1
fold change (FC) [2]: 3.2
fold change (FC) [3]: 3.6

COc1cc(C(=O)/C=C/c2ccccc2[N+](=O)[O-])cc(OC)c1OC
fold change (FC) [2]: 0.7
fold change (FC) [3]: 1.2

COc1ccc(C(=O)/C=C/c2cccc(C(F)(F)F)c2)c(OC)c1
fold change (FC) [2]: 4
fold change (FC) [3]: 4.6

COc1ccc(C(=O)/C=C/c2ccccc2[N+](=O)[O-])c(OC)c1
fold change (FC) [2]: 3.3
fold change (FC) [3]: 2.7

COc1ccc(C(=O)/C=C/c2ccccc2)cc1
fold change (FC) [2]: 2.8
fold change (FC) [3]: 1.9

COc1cccc(OC)c1C(=O)/C=C/c1ccccc1C(F)(F)F
viability at 24 h [1]: 101%
Activity [4]: Active
fold change (FC) [2]: 5.3
Activity [5]: Active
fold change (FC) [3]: 5.7

COc1cc(OC)cc(C(=O)/C=C/c2ccccc2)c1
fold change (FC) [2]: 2.4
fold change (FC) [3]: 3

COc1ccc(C(=O)/C=C/c2cccc(C(F)(F)F)c2)c(OC)c1OC
fold change (FC) [2]: 3.2
fold change (FC) [3]: 3.6

COc1ccc(OC)c(C(=O)/C=C/c2ccccc2[N+](=O)[O-])c1
fold change (FC) [2]: 0.7
fold change (FC) [3]: 1.7

C[S+]([O-])CCCCN=C=S (stereo not drawn) [SULFORAPHANE]
viability at 24 h [1]: 97.3%
Activity [4]: Active
fold change (FC) [2]: 3.6
Activity [5]: Active
fold change (FC) [3]: 2.7

COc1cc(OC)c(C(=O)/C=C/c2ccccc2C(F)(F)F)c(OC)c1
viability at 24 h [1]: 145%
Activity [4]: Active
fold change (FC) [2]: 4.3
Activity [5]: Active
fold change (FC) [3]: 4.4

COc1ccc(C(=O)/C=C/c2ccccc2)cc1OC
fold change (FC) [2]: 2.5
fold change (FC) [3]: 2.3

COc1ccc(C(=O)/C=C/c2ccccc2C(F)(F)F)c(OC)c1OC
viability at 24 h [1]: 102%
Activity [4]: Active
fold change (FC) [2]: 4.1
Activity [5]: Active
fold change (FC) [3]: 5.4

COc1ccc(C(=O)/C=C/c2ccccc2[N+](=O)[O-])c(OC)c1OC
fold change (FC) [2]: 3.3
fold change (FC) [3]: 2.9

COc1ccc(C(=O)/C=C/c2ccccc2[N+](=O)[O-])cc1
viability at 24 h [1]: 93.2%
fold change (FC) [2]: 4.3
fold change (FC) [3]: 4.6

COc1cccc(OC)c1C(=O)/C=C/c1ccccc1
fold change (FC) [2]: 1.9
fold change (FC) [3]: 2.5

COc1cccc(OC)c1C(=O)/C=C/c1cccc(C(F)(F)F)c1
fold change (FC) [2]: 0.6
fold change (FC) [3]: 1.8

COc1ccc(C(=O)/C=C/c2ccccc2)c(OC)c1
fold change (FC) [2]: 2.8
fold change (FC) [3]: 2.7

COc1cc(C(=O)/C=C/c2cccc(C(F)(F)F)c2)cc(OC)c1OC
fold change (FC) [2]: 0.8
fold change (FC) [3]: 1.7

O=C(/C=C/c1ccc(C(F)(F)F)cc1)c1ccccc1
fold change (FC) [2]: 2.9
fold change (FC) [3]: 3.1

COc1ccc(C(=O)/C=C/c2ccccc2C(F)(F)F)c(OC)c1
viability at 24 h [1]: 105%
Activity [4]: Active
fold change (FC) [2]: 4.5
Activity [5]: Active
fold change (FC) [3]: 5.4

O=C(/C=C/c1ccccc1[N+](=O)[O-])c1ccccc1
fold change (FC) [2]: 1.6
fold change (FC) [3]: 2.1

COc1cccc(C(=O)/C=C/c2ccccc2[N+](=O)[O-])c1
fold change (FC) [2]: 2.7
fold change (FC) [3]: 2.9

COc1cc(C(=O)/C=C/c2ccccc2)cc(OC)c1OC
fold change (FC) [2]: 0.7
fold change (FC) [3]: 0.7

COc1ccccc1C(=O)/C=C/c1ccc(C(F)(F)F)cc1
viability at 24 h [1]: 91%
fold change (FC) [2]: 5.4
fold change (FC) [3]: 4.3

COc1cccc(C(=O)/C=C/c2ccccc2C(F)(F)F)c1
viability at 24 h [1]: 96.6%
Activity [4]: Active
fold change (FC) [2]: 4.3
Activity [5]: Active
fold change (FC) [3]: 5.6

COc1cc(C(=O)/C=C/c2ccccc2C(F)(F)F)cc(OC)c1OC
fold change (FC) [2]: 3.1
fold change (FC) [3]: 3

COc1cccc(C(=O)/C=C/c2ccccc2)c1
fold change (FC) [2]: 2.4
fold change (FC) [3]: 1.5

COc1cccc(C(=O)/C=C/c2cccc(C(F)(F)F)c2)c1
viability at 24 h [1]: 95.3%
fold change (FC) [2]: 3.5
fold change (FC) [3]: 4.6
